According to ChEMBL document CHEMBL3588757, “Structure-based design, synthesis and biological testing of piperazine-linked bis-epipodophyllotoxin etoposide analogs” (Bioorg Med Chem, 2015):

What was measured:
Assay type in all cases: functional
U-251 = experiment: Cytotoxicity against human U251 cells by SRB assay
Method in brief: (§1)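 NCI-60 panel screen; 5-dose testing giving GI50 per cell line, plus a single 10 µM one-dose test. Method details not given beyond the NCI screen.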

BT-549 = experiment: Cytotoxicity against human BT549 cells assessed as cell growth at 0.005 uM by SRB assay; conditions: read-out: Activity
SF-268 = experiment: Cytotoxicity against human SF268 cells assessed as cell growth at 0.05 uM by SRB assay; conditions: read-out: Activity
M14 = experiment: Cytotoxicity against human M14 cells by SRB assay; method in brief: as §1
KM12 = experiment: Cytotoxicity against human KM12 cells assessed as cell growth at 50 uM by SRB assay; conditions: read-out: Activity
NCI-H522 = experiment: Cytotoxicity against human NCI-H522 cells by SRB assay; method in brief: as §1
LOX IMVI = experiment: Cytotoxicity against human LOXIMVI cells assessed as cell growth at 5 uM by SRB assay; conditions: read-out: Activity
A498 = experiment: Cytotoxicity against human A498 cells by SRB assay
SK-MEL-28 = experiment: Cytotoxicity against human SK-MEL-28 cells assessed as cell growth at 0.5 uM by SRB assay; conditions: read-out: Activity
T47D = experiment: Cytotoxicity against human T47D cells assessed as cell growth at 0.05 uM by SRB assay; conditions: read-out: Activity
786-0 [1] = experiment: Cytotoxicity against human 786-0 cells assessed as cell growth at 0.5 uM by SRB assay; conditions: read-out: Activity
786-0 [2] = experiment: Cytotoxicity against human 786-0 cells by SRB assay
HL-60(TB) = experiment: Cytotoxicity against human HL-60(TB) cells assessed as cell growth at 0.5 uM by SRB assay; conditions: read-out: Activity
Method in brief: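 Measured in the NCI-60 human tumour cell line panel using five-dose testing. Growth was recorded at each dose for each cell line, and a GI50 was derived for each line.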

SF-295 = experiment: Cytotoxicity against human SF295 cells assessed as cell growth at 5 uM by SRB assay; conditions: read-out: Activity
MOLT-4 = experiment: Cytotoxicity against human MOLT4 cells by SRB assay; method in brief: as §1
SN12C = experiment: Cytotoxicity against human SN12C cells assessed as cell growth at 0.5 uM by SRB assay; conditions: read-out: Activity
UACC-257 = experiment: Cytotoxicity against human UACC257 cells assessed as cell growth at 0.05 uM by SRB assay; conditions: read-out: Activity
[3] = read-out: pLC50 (the source's name) (converted)
[4] = read-out: LC50 (the source's name)

For `COc1cc([C@@H]2c3cc4c(cc3[C@@H](NC(=O)CN3CCN(CCCCCCCCCCN5CCN(CC(=O)N[C@@H]6c7cc8c(cc7[C@@H](c7cc(OC)c(O)c(OC)c7)[C@H]7C(=O)OC[C@@H]76)OCO8)CC5)CC3)[C@H]3COC(=O)[C@H]23)OCO4)cc(OC)c1O`, the GI50 (U-251; read-out: pGI50 (converted)) was 537 nM, the CC50 (U-251; [3]) was 23400 nM and the TGI (U-251; read-out: pTGI (converted)) was 6310 nM. The growth at 0.005 µM (BT-549) was 94%, the growth at 0.05 µM (SF-268) was 77% and the GI50 (M14; read-out: GI50) was 703 nM. The CC50 (M14; [4]) was > 50000 nM, the TGI (M14; read-out: TGI) was 2200 nM and the GI50 (M14; read-out: pGI50 (converted)) was 708 nM. The CC50 (M14; [3]) was > 50100 nM, the TGI (M14; read-out: pTGI (converted)) was 2190 nM and the growth at 50 µM (KM12) was -31%. The GI50 (NCI-H522; read-out: GI50) was 32 nM, the CC50 (NCI-H522; [4]) was 4380 nM and the TGI (NCI-H522; read-out: TGI) was 797 nM. The GI50 (NCI-H522; read-out: pGI50 (converted)) was 32.4 nM, the CC50 (NCI-H522; [3]) was 4370 nM and the TGI (NCI-H522; read-out: pTGI (converted)) was 794 nM. The growth at 5 µM (LOX IMVI) was -80%, the CC50 (A498; [4]) was 14600 nM and the GI50 (A498; read-out: pGI50 (converted)) was 513 nM. It also gave a CC50 (A498; [3]) of 14800 nM, a TGI (A498; read-out: pTGI (converted)) of 3550 nM and a growth at 0.5 µM (SK-MEL-28) of 138%. The growth at 0.05 µM (T47D) was 81%, the growth at 0.5 µM (786-0 [1]) was 26% and the GI50 (786-0 [2]; read-out: GI50) was 209 nM. For the same compound, the CC50 (786-0 [2]; [4]) was 18700 nM, the TGI (786-0 [2]; read-out: TGI) was 2340 nM and the GI50 (786-0 [2]; read-out: pGI50 (converted)) was 209 nM. The CC50 (786-0 [2]; [3]) was 18600 nM, the TGI (786-0 [2]; read-out: pTGI (converted)) was 2340 nM and the growth at 0.5 µM (HL-60(TB)) was 15%. The growth at 5 µM (SF-295) was 17%, the GI50 (MOLT-4; read-out: GI50) was 185 nM and the CC50 (MOLT-4; [4]) was 6020 nM. It also gave a TGI (MOLT-4; read-out: TGI) of 1400 nM, a GI50 (MOLT-4; read-out: pGI50 (converted)) of 186 nM and a CC50 (MOLT-4; [3]) of 6030 nM. For the same compound, the TGI (MOLT-4; read-out: pTGI (converted)) was 1410 nM, the growth at 0.5 µM (SN12C) was 27% and the growth at 0.05 µM (UACC-257) was 97%.
